Measured values from publication PMC3355950 (The Journal of Neuroscience, 2012).
In brackets after ≈: the same amount, converted by molar mass.

Key:
GluN1/2A-(2D S1) = GluN1/2A-(2D S1) (Rattus norvegicus, UniProt P35439+Q00959, A414R/D421P/DELINS438-452SQLNRTHSPPPDAPRPE/E427G/I408V/I422A/K454R/K466R/K472G/L425I/N404Q/N432D/N490D/N491G/R469H/S407T/S468A/S538A/T426S/T433S/T474S/V409A/V430I/V471I/V489I/V501F/V506D/V509I/V521I); assay: Two-electrode voltage-clamp recordings, Xenopus oocytes; format: cell-based; conditions: 100 μM glutamate + 3 μM glycine
Procedure, shortened: (§1)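 cRNA from linearized constructs injected into female Xenopus laevis oocytes. Two-electrode voltage clamp done 3–4 d later at 23°C, holding at −40 mV, in 90 NaCl, 1 KCl, 10 HEPES, 0.5 BaCl₂, 0.01 EDTA (mM), pH 7.4. […] Max inhibition is (control − residual at saturating compound)/control.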

GluN1/GluN2B L783F+F784V = GluN1/GluN2B L783F+F784V (Rattus norvegicus, UniProt P35439+Q00960, F784V/L783F); assay: Two-electrode voltage-clamp recordings, Xenopus oocytes; format: cell-based
GluN1/GluN2C = GluN1/GluN2C (Rattus norvegicus, UniProt P35439+Q00961); assay: Two-electrode voltage-clamp recordings, Xenopus oocytes; format: cell-based; conditions: 100 μM glutamate + 3 μM glycine; N.E. = no effect at 10 μM TCN-201
Procedure, shortened: as §1

GluN1/GluN2A V783A = GluN1/GluN2A V783A (Rattus norvegicus, UniProt P35439+Q00959, V783A); assay: Two-electrode voltage-clamp recordings, Xenopus oocytes; format: cell-based; conditions: 100 μM glutamate + 3 μM glycine
GluN1/GluN2A V783F = GluN1/GluN2A V783F (Rattus norvegicus, UniProt P35439+Q00959, V783F); assay: as above; format: cell-based; conditions: 100 μM glutamate + 3 μM glycine
GluN1/GluN2A V783W = GluN1/GluN2A V783W (Rattus norvegicus, UniProt P35439+Q00959, V783W); assay: as above; format: cell-based; conditions: 100 μM glutamate + 3 μM glycine
GluN1/GluN2A V783H = GluN1/GluN2A V783H (Rattus norvegicus, UniProt P35439+Q00959, V783H); assay: as above; format: cell-based; conditions: 100 μM glutamate + 3 μM glycine
GluN1/GluN2A P527A = GluN1/GluN2A P527A (Rattus norvegicus, UniProt P35439+Q00959, P527A); assay: as above; format: cell-based; conditions: 100 μM glutamate + 3 μM glycine
GluN1/GluN2A L779A = GluN1/GluN2A L779A (Rattus norvegicus, UniProt P35439+Q00959, L779A); assay: as above; format: cell-based; conditions: 100 μM glutamate + 3 μM glycine
GluN1/GluN2A Q781A = GluN1/GluN2A Q781A (Rattus norvegicus, UniProt P35439+Q00959, Q781A); assay: as above; format: cell-based; conditions: 100 μM glutamate + 3 μM glycine
GluA1 AMPA receptors = GluA1 AMPA receptors (Rattus norvegicus, UniProt P19490); assay: Two-electrode voltage-clamp recordings, Xenopus oocytes; format: cell-based; conditions: 10 μM TCN-201
Procedure, shortened: (§2)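 Xenopus laevis oocytes (female) were injected with in vitro transcribed cRNA and recorded by two-electrode voltage clamp 3–4 d after injection at 23°C, holding at −40 mV. Voltage and current electrodes held 0.3 and 3.0 M KCl.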

GluK2 kainate receptors = GluK2 kainate receptors (Rattus norvegicus, UniProt P42260); assay: as above; format: cell-based; conditions: 10 μM TCN-201
Procedure, shortened: as §2

GluN1/GluN2A = GluN1/GluN2A (Rattus norvegicus, UniProt P35439+Q00959); assay: Whole-cell voltage-clamp recordings, HEK293 cells, rapid solution exchange; format: cell-based; conditions: for % fast / τfast / τslow: brief application (10 ms) of 1000 μM glycine
Procedure, shortened: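 HEK293 cells were plated on poly-D-lysine coverslips about 48 h ahead and calcium-phosphate cotransfected with GluN1, GluN2A and GFP (1:1:1). 200 μM D,L-APV and 200 μM 7-chlorokynurenic acid were added after transfection. Whole-cell recording was done about 24 h later at −60 mV and 23°C on lifted cells with piezo-driven theta-glass exchange.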

[1] = Maximum solubility in extracellular oocyte recording solution; format: physicochemical; conditions: aqueous buffer
GluN1/2A-(2D S1+S2) = GluN1/2A-(2D S1+S2) (Rattus norvegicus, UniProt P35439+Q00959, A414R/D421P/D675E/D715E/DELINS438-452SQLNRTHSPPPDAPRPE/E427G/E790M/F680L/F708Y/G712R/G740R/G786D/H674Q/I408V/I422A/I755V/K454R/K466R/K472G/K668R/K738M/L425I/M788I/N404Q/N432D/N490D/N491G/N696S/P770R/Q661T/Q703S/Q766H/Q774P/R469H/R681K/R692K/R711P/R741K/S407T/S468A/S538A/S677Y/S719Q/S758T/T426S/T433S/T474S/T663S/T706V/T722A/T793R/T797S/V409A/V430I/V471I/V489I/V501F/V506D/V509I/V521I/V718T/V783L/Y676Q/Y700D/Y754K); assay: Two-electrode voltage-clamp recordings, Xenopus oocytes; format: cell-based; conditions: 100 μM glutamate plus 30 μM glycine
GluN1/2A-(2D D2) = GluN1/2A-(2D D2) (Rattus norvegicus, UniProt P35439+Q00959, D675E/D715E/F680L/F708Y/G712R/G740R/H674Q/I755V/K668R/K738M/N696S/Q661T/Q703S/R681K/R692K/R711P/R741K/S677Y/S719Q/T663S/T706V/T722A/V718T/Y676Q/Y700D/Y754K); assay: as above; format: cell-based; conditions: 100 μM glutamate plus 30 μM glycine
[2] = 50 μM glutamate, antagonist 0.1 μM
[3] = 50 μM glutamate, antagonist 0.3 μM
[4] = 50 μM glutamate, antagonist 1 μM

GluN1/GluN2C, sequence (Q00961 20-1237, other chains not shown): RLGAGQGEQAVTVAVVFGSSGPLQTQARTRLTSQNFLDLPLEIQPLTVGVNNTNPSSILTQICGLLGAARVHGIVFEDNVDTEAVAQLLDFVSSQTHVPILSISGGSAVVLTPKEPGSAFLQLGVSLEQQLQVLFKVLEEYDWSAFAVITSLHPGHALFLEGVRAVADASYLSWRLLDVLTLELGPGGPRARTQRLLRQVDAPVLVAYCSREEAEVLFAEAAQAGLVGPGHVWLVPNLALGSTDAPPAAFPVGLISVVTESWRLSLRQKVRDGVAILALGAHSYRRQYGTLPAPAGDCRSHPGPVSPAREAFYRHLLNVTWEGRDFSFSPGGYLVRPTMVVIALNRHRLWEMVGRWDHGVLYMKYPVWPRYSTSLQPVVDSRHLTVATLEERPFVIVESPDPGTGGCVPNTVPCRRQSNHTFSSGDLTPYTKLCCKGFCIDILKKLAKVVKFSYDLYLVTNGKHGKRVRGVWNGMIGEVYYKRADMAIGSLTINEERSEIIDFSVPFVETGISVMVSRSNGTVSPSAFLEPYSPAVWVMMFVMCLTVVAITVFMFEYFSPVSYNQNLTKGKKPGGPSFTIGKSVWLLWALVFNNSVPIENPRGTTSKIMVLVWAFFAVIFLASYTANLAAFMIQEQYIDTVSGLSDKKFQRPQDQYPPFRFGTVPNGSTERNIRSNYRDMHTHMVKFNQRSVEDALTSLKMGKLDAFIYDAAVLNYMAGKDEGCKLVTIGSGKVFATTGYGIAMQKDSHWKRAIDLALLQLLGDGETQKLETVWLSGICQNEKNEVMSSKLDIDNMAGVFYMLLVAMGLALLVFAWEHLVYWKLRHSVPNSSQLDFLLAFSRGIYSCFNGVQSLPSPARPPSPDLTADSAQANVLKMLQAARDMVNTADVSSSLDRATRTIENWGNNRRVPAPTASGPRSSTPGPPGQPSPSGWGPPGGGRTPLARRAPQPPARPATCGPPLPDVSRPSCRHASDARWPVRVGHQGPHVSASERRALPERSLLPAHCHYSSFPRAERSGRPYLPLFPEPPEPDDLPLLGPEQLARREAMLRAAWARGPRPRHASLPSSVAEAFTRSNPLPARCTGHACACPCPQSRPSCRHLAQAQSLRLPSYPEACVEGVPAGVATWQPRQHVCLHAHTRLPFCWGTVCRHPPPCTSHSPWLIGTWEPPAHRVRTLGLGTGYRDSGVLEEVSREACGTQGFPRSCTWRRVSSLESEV
GluN1/GluN2B L783F+F784V, sequence (Q00960 27-1482 L783F/F784V, other chains not shown): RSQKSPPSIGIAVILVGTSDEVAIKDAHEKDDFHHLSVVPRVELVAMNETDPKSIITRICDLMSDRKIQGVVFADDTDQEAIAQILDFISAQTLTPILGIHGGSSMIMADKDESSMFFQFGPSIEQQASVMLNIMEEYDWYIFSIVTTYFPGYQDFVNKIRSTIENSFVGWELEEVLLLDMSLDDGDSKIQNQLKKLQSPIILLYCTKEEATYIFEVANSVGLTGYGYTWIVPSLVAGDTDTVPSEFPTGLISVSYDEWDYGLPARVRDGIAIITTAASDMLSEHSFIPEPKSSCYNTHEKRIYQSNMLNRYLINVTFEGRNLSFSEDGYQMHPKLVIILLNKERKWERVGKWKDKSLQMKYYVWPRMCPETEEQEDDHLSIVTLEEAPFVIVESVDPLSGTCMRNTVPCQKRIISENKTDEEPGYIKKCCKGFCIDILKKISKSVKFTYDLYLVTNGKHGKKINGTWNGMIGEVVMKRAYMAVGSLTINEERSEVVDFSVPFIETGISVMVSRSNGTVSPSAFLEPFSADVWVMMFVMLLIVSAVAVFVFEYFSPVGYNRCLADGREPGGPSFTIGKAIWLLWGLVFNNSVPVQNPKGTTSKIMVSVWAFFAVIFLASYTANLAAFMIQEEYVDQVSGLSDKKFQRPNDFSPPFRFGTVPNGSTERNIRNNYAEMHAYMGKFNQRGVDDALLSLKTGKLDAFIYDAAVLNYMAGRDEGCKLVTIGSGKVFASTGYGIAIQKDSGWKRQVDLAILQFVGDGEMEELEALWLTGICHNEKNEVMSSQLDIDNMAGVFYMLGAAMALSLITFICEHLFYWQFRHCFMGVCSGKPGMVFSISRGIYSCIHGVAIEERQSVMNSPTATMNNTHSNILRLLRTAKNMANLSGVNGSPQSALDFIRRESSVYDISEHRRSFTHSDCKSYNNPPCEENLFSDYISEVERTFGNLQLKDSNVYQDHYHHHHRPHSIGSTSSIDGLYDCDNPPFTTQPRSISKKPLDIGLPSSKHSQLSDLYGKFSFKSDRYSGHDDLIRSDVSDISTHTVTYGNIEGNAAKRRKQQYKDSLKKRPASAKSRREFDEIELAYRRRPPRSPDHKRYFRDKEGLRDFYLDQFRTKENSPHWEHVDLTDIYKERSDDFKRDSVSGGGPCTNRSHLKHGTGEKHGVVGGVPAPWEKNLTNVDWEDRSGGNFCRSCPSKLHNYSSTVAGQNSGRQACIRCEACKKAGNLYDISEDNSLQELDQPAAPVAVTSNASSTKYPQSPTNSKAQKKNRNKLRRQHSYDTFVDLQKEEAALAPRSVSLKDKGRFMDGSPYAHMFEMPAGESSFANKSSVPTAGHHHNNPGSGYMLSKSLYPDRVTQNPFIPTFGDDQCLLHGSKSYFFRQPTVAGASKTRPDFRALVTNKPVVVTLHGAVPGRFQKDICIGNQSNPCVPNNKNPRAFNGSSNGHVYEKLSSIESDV
GluK2 kainate receptors, sequence (P42260 32-908): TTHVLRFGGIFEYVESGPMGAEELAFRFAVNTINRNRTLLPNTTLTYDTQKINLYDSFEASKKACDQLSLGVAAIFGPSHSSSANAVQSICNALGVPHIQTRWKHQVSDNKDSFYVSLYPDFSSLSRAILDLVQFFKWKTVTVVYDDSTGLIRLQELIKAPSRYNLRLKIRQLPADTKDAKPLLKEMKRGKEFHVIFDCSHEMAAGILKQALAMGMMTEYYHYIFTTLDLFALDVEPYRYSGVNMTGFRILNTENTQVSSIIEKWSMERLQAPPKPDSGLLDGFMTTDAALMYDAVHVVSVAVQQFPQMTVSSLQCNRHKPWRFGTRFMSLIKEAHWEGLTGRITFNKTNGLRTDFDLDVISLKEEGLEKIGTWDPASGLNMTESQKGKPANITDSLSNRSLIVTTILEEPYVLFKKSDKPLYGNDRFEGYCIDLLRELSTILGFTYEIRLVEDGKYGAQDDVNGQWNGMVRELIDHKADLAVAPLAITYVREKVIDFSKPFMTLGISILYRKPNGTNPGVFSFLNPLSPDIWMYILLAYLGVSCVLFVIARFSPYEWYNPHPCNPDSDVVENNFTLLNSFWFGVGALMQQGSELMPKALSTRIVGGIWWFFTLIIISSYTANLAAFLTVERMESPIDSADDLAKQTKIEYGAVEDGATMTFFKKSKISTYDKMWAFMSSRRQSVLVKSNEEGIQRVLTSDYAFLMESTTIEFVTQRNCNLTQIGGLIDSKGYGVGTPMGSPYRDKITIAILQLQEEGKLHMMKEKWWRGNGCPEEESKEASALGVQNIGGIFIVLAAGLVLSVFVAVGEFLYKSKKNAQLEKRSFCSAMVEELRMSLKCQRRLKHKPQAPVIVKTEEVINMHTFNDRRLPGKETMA
GluA1 AMPA receptors, sequence (P19490 19-907): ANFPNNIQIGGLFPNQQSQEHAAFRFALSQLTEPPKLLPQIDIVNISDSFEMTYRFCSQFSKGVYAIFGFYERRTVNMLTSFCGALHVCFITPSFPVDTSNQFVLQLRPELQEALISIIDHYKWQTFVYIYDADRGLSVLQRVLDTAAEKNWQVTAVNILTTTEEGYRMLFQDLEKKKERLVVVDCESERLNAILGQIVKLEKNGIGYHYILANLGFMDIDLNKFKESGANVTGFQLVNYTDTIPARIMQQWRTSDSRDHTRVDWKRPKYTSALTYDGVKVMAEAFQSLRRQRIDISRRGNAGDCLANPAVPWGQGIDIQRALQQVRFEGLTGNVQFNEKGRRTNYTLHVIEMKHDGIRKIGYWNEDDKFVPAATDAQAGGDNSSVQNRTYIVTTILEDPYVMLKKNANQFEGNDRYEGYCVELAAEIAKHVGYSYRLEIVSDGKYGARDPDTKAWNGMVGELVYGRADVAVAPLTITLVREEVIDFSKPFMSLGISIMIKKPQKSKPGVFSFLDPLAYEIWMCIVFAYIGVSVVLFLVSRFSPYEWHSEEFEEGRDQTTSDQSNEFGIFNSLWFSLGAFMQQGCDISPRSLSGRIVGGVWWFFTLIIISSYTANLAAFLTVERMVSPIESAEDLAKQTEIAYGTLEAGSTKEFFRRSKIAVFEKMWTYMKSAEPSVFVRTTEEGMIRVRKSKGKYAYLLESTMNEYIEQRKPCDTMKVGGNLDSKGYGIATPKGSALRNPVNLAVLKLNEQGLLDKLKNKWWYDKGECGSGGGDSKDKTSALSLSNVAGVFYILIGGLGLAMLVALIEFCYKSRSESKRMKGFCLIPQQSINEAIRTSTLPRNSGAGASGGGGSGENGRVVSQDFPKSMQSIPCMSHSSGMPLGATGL

Question: For O=C(NNC(=O)c1ccc(CNS(=O)(=O)c2ccc(F)c(Cl)c2)cc1)c1ccccc1 [TCN-201, 3-chloro-4-fluoro-N-[(4-[(2-(phenylcarbonyl)hydrazino)carbonyl]phenyl)methyl]-benzenesulfonamide], which “TCN-201 activity IC50” value (GluN1/2A-(2D S1)) is on record?
Answer: did not affect TCN-201 sensitivity

Question: What about the “TCN-201 activity Max. % inhibition” value (GluN1/2A-(2D S1)) of the same compound?
Answer: 97 ± 1%

Question: What about the “TCN-201 activity nH” value (GluN1/2A-(2D S1)) of the same compound?
Answer: 1.5

Question: And the Kb (GluN1/GluN2B L783F+F784V)?
Answer: 437 nM

Question: What about the “TCN-201 activity nH” value (GluN1/GluN2B L783F+F784V; 100 μM glutamate + 3 μM glycine) of the same compound?
Answer: 1.3

Question: And the “TCN-201 activity IC50” value (GluN1/GluN2C)?
Answer: did not inhibit and N.E.

Question: And the “TCN-201 activity Max. % inhibition” value (GluN1/GluN2A V783A)?
Answer: 91 ± 2%

Question: And the “TCN-201 activity nH” value (GluN1/GluN2A V783A)?
Answer: 1.1

Question: What about the “TCN-201 activity Max. % inhibition” value (GluN1/GluN2A V783F) of the same compound?
Answer: 80 ± 2%

Question: What about the “TCN-201 activity nH” value (GluN1/GluN2A V783F) of the same compound?
Answer: 1.8

Question: And the “TCN-201 activity Max. % inhibition” value (GluN1/GluN2A V783W)?
Answer: 95 ± 2%

Question: What about the “TCN-201 activity nH” value (GluN1/GluN2A V783W) of the same compound?
Answer: 1.0

Question: And the “TCN-201 activity Max. % inhibition” value (GluN1/GluN2A V783H)?
Answer: 93 ± 4%

Question: What about the “TCN-201 activity nH” value (GluN1/GluN2A V783H) of the same compound?
Answer: 0.9

Question: What about the “TCN-201 activity Max. % inhibition” value (GluN1/GluN2A P527A) of the same compound?
Answer: 91 ± 3%

Question: And the “TCN-201 activity nH” value (GluN1/GluN2A P527A)?
Answer: 1.4

Question: What about the “TCN-201 activity Max. % inhibition” value (GluN1/GluN2A L779A) of the same compound?
Answer: 88 ± 5%

Question: And the “TCN-201 activity nH” value (GluN1/GluN2A L779A)?
Answer: 1.3

Question: And the “TCN-201 activity Max. % inhibition” value (GluN1/GluN2A Q781A)?
Answer: 94 ± 2%

Question: And the “TCN-201 activity nH” value (GluN1/GluN2A Q781A)?
Answer: 1.9

Question: And the “Effect on responses activated by 100 μM glutamate” value (GluA1 AMPA receptors)?
Answer: did not affect responses

Question: And the “Effect on responses activated by 100 μM glutamate” value (GluK2 kainate receptors)?
Answer: did not affect responses

Question: And the τinhibition (GluN1/GluN2A; 3 μM TCN-201 in the presence of both glutamate (50 μM) and glycine (10 μM))?
Answer: 3.4 ± 0.2 s

Question: What about the “τinhibition (time constant for TCN-201 binding)” value (GluN1/GluN2A; 3 μM TCN-201 pre-incubated in the absence of any agonists) of the same compound?
Answer: 3.5 ± 0.3 s

Question: What about the τinhibition (GluN1/GluN2A; 3 μM TCN-201 pre-incubated with glutamate alone (50 μM)) of the same compound?
Answer: 1.1 ± 0.1 s

Question: And the “TCN-201 binding / τinhibition” value (GluN1/GluN2A; 3 μM TCN-201 pre-incubated with glycine alone (10 μM))?
Answer: Minimal binding

Question: And the “τweighted for glycine deactivation” value (GluN1/GluN2A; brief (10 ms) 1 mM glycine, 50 μM glutamate, 1 μM TCN-201)?
Answer: 27 ± 2 ms

Question: What about the “% fast” value (GluN1/GluN2A; [2]) of the same compound?
Answer: 74 ± 2%

Question: And the τfast (GluN1/GluN2A; [2])?
Answer: 20 ± 1 ms

Question: What about the τslow (GluN1/GluN2A; [2]) of the same compound?
Answer: 131 ± 7 ms

Question: What about the “% fast” value (GluN1/GluN2A; [3]) of the same compound?
Answer: 82 ± 1%

Question: And the τfast (GluN1/GluN2A; [3])?
Answer: 18 ± 1 ms

Question: What about the τslow (GluN1/GluN2A; [3]) of the same compound?
Answer: 123 ± 11 ms

Question: And the “% fast” value (GluN1/GluN2A; [4])?
Answer: 89 ± 2%

Question: And the τfast (GluN1/GluN2A; [4])?
Answer: 16 ± 2 ms

Question: What about the τslow (GluN1/GluN2A; [4]) of the same compound?
Answer: 116 ± 19 ms

Question: What about the “τweighted for glycine deactivation vs absence of TCN-201” value (GluN1/GluN2A; long (5 seconds) 1 mM glycine, 50 μM glutamate) of the same compound?
Answer: no significant difference

Question: And the “deactivation time constant, mono-exponential fit (τslow)” value (GluN1/GluN2A; long application (5 seconds) of 1000 μM glycine, 50 μM glutamate, antagonist 0.3 μM)?
Answer: 124 ± 12 ms

Question: And the solubility [1]?
Answer: 18 µM (≈ 8.31 µg/mL)

Question: And the “Inhibition by 3 μM TCN-201” value (GluN1/2A-(2D S1+S2))?
Answer: abolished

Question: And the “Inhibition by 3 μM TCN-201” value (GluN1/2A-(2D D2))?
Answer: some TCN-201 activity was retained
